Screening results: PubChem, Broad Institute
Rows were chosen to be rich in hits. Some 1.1% of all compounds tested hit in one or more screens of this group.
GSK3A inh – blocks human GSK-3 alpha kinase | inhibition, % at 10 µM | ADP-Glo luminescence, 60 min | actives 0.1% (n = 320,000) | P49840 | AID 2650;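 active = more than half of replicates show inhibition above 20%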;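 also: GST-tagged GSK-3 alpha with peptide substrate and 25 µM ATP; 0% = DMSO neutral wells and 100% = GW8510 positive control wells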
Target sequence (P49840 whole entry, looked up): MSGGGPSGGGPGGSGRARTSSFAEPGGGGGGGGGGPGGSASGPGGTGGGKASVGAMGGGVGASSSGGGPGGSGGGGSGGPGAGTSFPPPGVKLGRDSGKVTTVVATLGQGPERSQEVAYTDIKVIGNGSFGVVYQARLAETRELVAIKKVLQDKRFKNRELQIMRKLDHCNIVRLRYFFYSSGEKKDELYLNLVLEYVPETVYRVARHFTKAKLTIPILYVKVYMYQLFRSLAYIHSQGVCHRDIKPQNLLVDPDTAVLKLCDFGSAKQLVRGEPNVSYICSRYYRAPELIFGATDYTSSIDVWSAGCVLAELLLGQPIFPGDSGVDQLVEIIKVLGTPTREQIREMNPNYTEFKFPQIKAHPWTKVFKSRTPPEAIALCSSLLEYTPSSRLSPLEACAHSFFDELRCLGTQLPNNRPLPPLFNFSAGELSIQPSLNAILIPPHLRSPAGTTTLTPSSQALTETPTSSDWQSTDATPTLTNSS
GSK3beta inhib – human GSK3beta kinase inhibition. P49841. GST-GSK3beta kinase, ADP-Glo luminescence, 60 min; hits give low values. activity score (negative = inhibition), % at 10 µM. actives 0.038% (n = 300,000);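 active = more than half of replicate wells score below -50%, meaning over 50% inhibition versus plate controls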;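 also: 0% = median DMSO wells and -100% = median GW8510 positive control wells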
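test system = GST-tagged human GSK3beta kinase, cell-free | reagent = 25 µM ATP with peptide substrate | dosing = one dose of 10 µM per compound | schedule = 60 min reaction, RT | detection = luminescent ADP-Glo measurement of ADP formed | control set = DMSO neutral wells and GW8510 at 20 µM as positive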
SR-BI uptake up – activators of SR-BI mediated HDL lipid uptake; CHO ldlA[mSR-BI] cells, DiI-HDL uptake fluorescence, 3 h; 100 = double the neutral-control signal; activation, % at 12.5 µM; actives 0.096% (n = 320,000);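 active = mean replicate activation of at least 60% and every replicate at or above 60%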;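 also: 0% = median plate neutral-control signal and 100% = twice that signal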
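Assay system: LDL receptor-deficient CHO ldlA cells overexpressing murine SR-BI / Medium: BSA-supplemented, HEPES-buffered Ham's F12, pH 7.4 / Probe or stimulus: DiI-labelled HDL at 10 µg/mL final / Timing: compound with DiI-HDL co-incubation, 3 h at 37 °C / Technique: bottom-read cell fluorescence after medium removal, ex 550/em 595 nm / Measure: HDL uptake via cellular fluorescence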
SR-BI DiI inh – blocks mouse SR-BI lipid uptake from DiI-HDL; Q61009; ldlA[mSR-BI] CHO cells, DiI-HDL uptake fluorescence, 3 h; inhibition, % at 12.5 µM; actives 0.96% (n = 320,000); AID 488896;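 active = mean replicate inhibition of at least 70% and a set share of replicates each scoring 70 or more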;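 also: 0% = median of neutral control wells and 100% = median of positive control wells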
CDK5 inh – inhibitors of human CDK5/p35 kinase | Q00535+Q15078 | Recombinant CDK5/p35, ADP-Glo luminescence, 60 min | inhibition, % at 10 µM | actives 0.01% (n = 330,000);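 active = highest replicate inhibition of at least 50% and at least 75% of replicates reaching 50%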;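 also: plate controls were DMSO neutral control for no effect and GW8510 at 10 µM for full effect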
Active calls of the source: *; . = not tested or not shown.

SMILES	GSK3A inh	GSK3beta inhib	SR-BI uptake up	SR-BI DiI inh	CDK5 inh
Cc1nc2c(-c3ccc(F)cc3)c(C)nn2c(C)c1CCC(=O)Nc1ccc(F)cc1F	6.1	3.5	-74.5	74.5*	-1.9
Cc1noc(C)c1COC(=O)c1cccnc1Cl	-1.5	-8.0	10.9	-10.9	-1.8
O=C(Nn1cnnc1)c1cc(-c2cccc(Br)c2)nc2ccccc12	1.0	-1.7	0.6	-0.6	3.1
Cc1cc(C)c(S(=O)(=O)N2CCN(C(=O)c3c(C)nn(-c4ccccc4)c3Cl)CC2)c(C)c1	.	.	-77.6	77.6*	-1.5
O=C(O)/C(=C\c1ccc2ccccc2c1)c1cccc2ccccc12	-5.4	-2.9	26.1	-26.0	-1.6
COc1cc(OC)c2cc(C(=O)N/N=C/c3ccccc3O)[nH]c2c1	-1.9	-2.0	-122.9	122.9*	-1.1
O=C(COc1ccc(Br)cc1)NCCN1CCCC1	-0.8	1.7	13.9	-13.9	2.2
O=C(N/N=C\c1c(O)ccc2ccccc12)c1cncc(Br)c1	-1.5	1.4	-142.7	142.7*	2.4
COc1cccc(/C=N/NC(=O)c2ccc(=O)n(C)c2)c1O	-2.8	3.5	-25.2	25.2	.
Cc1c(NC(=O)Nc2ccc(Cl)c(Cl)c2)sc(=S)n1C	-0.8	0.8	-90.0	90.0*	-0.8
C(=Cc1c[nH]c2ccccc12)c1nccc2ccccc12	.	.	-71.5	71.5*	-1.5
CC1(C)Cc2nc3sc4c(SCC(=O)O)ncnc4c3cc2CO1	76.4*	-23.1	.	.	-1.1
COc1ccc(-c2sc(NC(C)=O)nc2-c2ccccc2)cc1	-4.0	-5.4	-80.5	80.5*	.
O=[N+]([O-])c1cc([N+](=O)[O-])c2c(=Nc3ccccc3)n(-c3ccccc3)n(O)c2c1	1.3	1.1	-74.9	74.9*	3.3
CSc1nc(Cl)c(Br)c(Nc2c[nH]c(=O)[nH]c2=O)n1	.	.	-0.3	0.3	3.3
O=C1CCCN1CC(O)CS(=O)(=O)Cc1ccc(Cl)cc1 (configuration not stated)	1.0	6.1	.	.	.
Cc1ccsc1C1C2=C(CC(C)(C)CC2=O)Nc2ncnn21 (configuration not stated)	62.7*	-0.2	-10.6	10.6	2.6
CCN(CC)CC(O)Cn1c2ccccc2c2ccccc21 (configuration not stated)	-2.9	1.2	.	.	1.0
CC(=O)NCCc1ccc(C(=O)COC(=O)c2cc(C)oc2C)cc1	6.4	.	-22.7	22.7	-3.5
CC(Sc1nnc(CN2CCCC2)n1Cc1ccccc1)C(=O)Nc1ccc(F)cc1Cl (configuration not stated)	.	.	-42.4	42.3	0.2
Cc1cccc(/C=N/NC(=O)c2c(-c3ccccc3)noc2C)c1O	-2.3	-0.4	-102.0	102.0*	1.1
COC(=O)c1sc(NC(=O)c2c(OC)cccc2OC)c(C#N)c1C	-1.6	0.8	-59.5	59.5	-2.3
O=C(N/N=C/c1c(O)ccc2ccccc12)c1ccc[n+](CCO)c1	2.2	-3.9	-36.8	36.8	0.9
COc1ccc2[nH]cc(/C=C/C(=O)c3ccccc3)c2c1	-2.2	-3.0	-26.7	26.7	-0.9
CC(C)C(NC(=O)C12CC3CC(CC(C3)C1)C2)C(=O)N/N=C/C1=C(N2CCOCC2)C(=C\c2ccc([N+](=O)[O-])cc2)/CC1 (configuration not stated)	-0.3	4.9	-98.9	98.9*	0.0
CCC(=O)N1CCN(c2ccc(Cl)cc2NC(=O)c2ccc(N3CCCC3)c([N+](=O)[O-])c2)CC1	-1.7	-7.5	-76.2	76.2*	1.5
Cc1cccc(NC(=O)c2ccc(N3CCCCC3)c([N+](=O)[O-])c2)n1	1.1	-4.9	-76.6	76.6*	0.0
